ChEMBL document CHEMBL4808231, “Development of curcumin-based amyloid β aggregation inhibitors for Alzheimer's disease using the SAR matrix approach” (Bioorg Med Chem, 2021)
Activity calls are given as the source filed them. The rule behind the calls is not given here.

Tests used:
[1] = Inhibition of human amyloid beta 42 aggregation assessed as decreasing in fluorescence intensity for 3 hrs by ThT fluorescence assay
Procedure, shortened: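 Aβ42 monomer (20 µM final) plus ThT (20 µM final, diluted in PBS pH 7.4) and serial 10-fold compound dilutions (1 to 0.00001 µM), 37 °C for 3 h with 15 s shaking every 5 min. Fluorescence read at ex 430/em 480 nm and corrected against a PBS+ThT blank. IC50 taken from intensity at half Vmax versus concentration; mean ± s.d. of triplicates.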

[2] = Neurotoxicity in human U87 MG cells assessed as cell viability for 24 hrs by MTT assay; assay type: cell-based, U-87MG ATCC; settings: U-87 MG
Procedure, shortened: (§1)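 N2A or U87 MG cells (8x10^3/well, DMEM + 10% FBS, grown overnight at 37 °C, 5% CO2) treated 24 h with compound at 1, 5, 10, 25, 50, 100 and 200 µM. MTT 0.5 mg/mL for 3 h, DMSO added, absorbance read at 550 nm. IC50 from semi-log dose-response plots; mean ± s.d. of three independent experiments in triplicate.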

[3] = Neurotoxicity in mouse N2a cells assessed as cell viability for 24 hrs by MTT assay; assay type: cell-based; procedure, shortened: as §1
N2a = experiment: Neuroprotective effect against amyloid beta-induced cytotoxicity in mouse N2a cells assessed as cell viability measured after 3 hrs by MTT assay (reference value: 55%); assay type: functional
[4] = molecular target: Amyloid-beta precursor protein (Homo sapiens) (UniProt P05067); experiment: Inhibition of amyloid beta (unknown origin) aggregation assessed as increase in generation of amyloid beta oligomers at 10 uM incubated for 30 mins by negative staining TEM imaging analysis
Amyloid-beta precursor protein (Homo sapiens), sequence (P05067 whole entry): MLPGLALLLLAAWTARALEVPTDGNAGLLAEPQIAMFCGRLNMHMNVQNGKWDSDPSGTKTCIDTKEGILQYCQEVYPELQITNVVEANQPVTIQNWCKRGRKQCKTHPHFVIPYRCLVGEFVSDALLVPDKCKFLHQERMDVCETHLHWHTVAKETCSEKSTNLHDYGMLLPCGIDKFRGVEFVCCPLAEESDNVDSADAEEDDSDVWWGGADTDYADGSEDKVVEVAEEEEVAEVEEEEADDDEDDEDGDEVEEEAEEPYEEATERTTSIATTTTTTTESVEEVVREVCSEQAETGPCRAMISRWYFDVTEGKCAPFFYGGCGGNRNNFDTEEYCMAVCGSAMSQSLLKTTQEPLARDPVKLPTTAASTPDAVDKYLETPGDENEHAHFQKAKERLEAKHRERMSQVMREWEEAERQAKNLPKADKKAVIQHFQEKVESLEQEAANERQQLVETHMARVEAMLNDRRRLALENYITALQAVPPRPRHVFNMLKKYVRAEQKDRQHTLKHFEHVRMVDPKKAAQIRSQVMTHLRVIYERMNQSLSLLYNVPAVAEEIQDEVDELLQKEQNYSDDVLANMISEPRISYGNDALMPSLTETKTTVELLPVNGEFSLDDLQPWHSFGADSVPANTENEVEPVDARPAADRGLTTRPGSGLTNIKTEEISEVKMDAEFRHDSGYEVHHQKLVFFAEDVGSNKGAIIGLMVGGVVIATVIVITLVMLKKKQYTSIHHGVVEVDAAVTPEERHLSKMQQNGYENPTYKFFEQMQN
Procedure, shortened: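 Aβ monomer stock (500 µM in 2 mM NaOH, centrifuged supernatant) diluted to 5 µM, incubated alone or with compound in PBS pH 7.4 at 37 °C for 30 min. Sample applied to plasma-hydrophilised carbon grid for 1 min at RT, washed with water, stained 1 min with 1% Nano-W, imaged by TEM at 200 kV.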

Structure (SMILES) | IC50 [1] [nM] | inhibition [4] | IC50 [2] [nM] | IC50 [3] [nM] | Activity (N2a) [%]
COc1cc(/C=C/C(=O)CC(=O)/C=C/c2cccc(C(F)(F)F)c2)ccc1O | 13 |  | 88700 | 65700 | 
O=C(/C=C/c1cccc(C(F)(F)F)c1)CC(=O)/C=C/c1ccc(O)c(C(F)(F)F)c1 | 18 |  |  |  | 
COc1cc(/C=C/C(=O)CC(=O)/C=C/c2ccc(O)c(C(F)(F)F)c2)ccc1O | 52 |  |  |  | 
COC(=O)COc1ccc(/C=C/C(=O)CC(=O)/C=C/c2ccc(O)c(C(F)(F)F)c2)cc1C(F)(F)F | 109 |  |  |  | 
Nc1c2c(nc3ccccc13)CCCC2 [TACRINE] | 22 |  |  |  | 

The next lines start with results.

IC50 [1] [nM] | inhibition [4] | Structure (SMILES) | IC50 [2] [nM] | IC50 [3] [nM] | Activity (N2a) [%]
22 |  | COC(=O)COc1ccc(/C=C/C(=O)CC(=O)/C=C/c2ccc(O)c(C(F)(F)F)c2)cc1OC |  |  | 
55 |  | COC(=O)COc1ccc(/C=C/C(=O)CC(=O)/C=C/c2ccc(OCC(=O)OC)c(C(F)(F)F)c2)cc1OC |  |  | 
46 |  | COC(=O)COc1ccc(/C=C/C(=O)CC(=O)/C=C/c2cccc(C(F)(F)F)c2)cc1OC |  |  | 
55 |  | COc1cc(/C=C/C(=O)CC(=O)/C=C/c2ccc(OCC(=O)OC(C)(C)C)c(C(F)(F)F)c2)ccc1O | > 100000 | > 100000 | >90
7 | Active | COC(=O)COc1ccc(/C=C/C(=O)CC(=O)/C=C/c2ccc(O)c(OC)c2)cc1C(F)(F)F | 90000 | 38700 | 70
693 |  | COc1cc(/C=C/C(=O)CC(=O)/C=C/c2ccc(O)c(OC)c2)ccc1O [CURCUMIN] | 18400 | 22600 | 
29 |  | COC(=O)COc1ccc(/C=C/C(=O)CC(=O)/C=C/c2ccc(O)c(OC)c2)cc1OC |  |  | 
698 |  | COc1cc(/C=C/C(=O)CC(=O)/C=C/c2ccc(OCC(=O)O)c(C(F)(F)F)c2)ccc1O |  |  | 
